pIC50, pKi: −log10 of the molar value. Calls of active or inactive are those of the source. The calls are words filed in the database; no cut-off is given here.
Tests used:
Format in all cases: tissue-based
[1] = target: T1, 4-aminobutyrate aminotransferase, mitochondrial (Rattus norvegicus, UniProt P50554); test: Inhibition of GABA transaminase in rat brain by Kitz-Wilson plot
Outline: (§1)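 GABA-T was isolated from rat brain. For time-dependent inactivation, log remaining activity was plotted against time at each inactivator concentration. Inverse slopes were then plotted against inverse inactivator concentration, and K_I and k_inact were taken from a Kitz–Wilson plot.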

[2] = target: 4-aminobutyrate aminotransferase, mitochondrial (Rattus norvegicus) (UniProt P50554); test: (§2) Activity of GABA transaminase in rat brain
4-aminobutyrate aminotransferase, mitochondrial (Rattus norvegicus), sequence (P50554 28-500 limits assumed): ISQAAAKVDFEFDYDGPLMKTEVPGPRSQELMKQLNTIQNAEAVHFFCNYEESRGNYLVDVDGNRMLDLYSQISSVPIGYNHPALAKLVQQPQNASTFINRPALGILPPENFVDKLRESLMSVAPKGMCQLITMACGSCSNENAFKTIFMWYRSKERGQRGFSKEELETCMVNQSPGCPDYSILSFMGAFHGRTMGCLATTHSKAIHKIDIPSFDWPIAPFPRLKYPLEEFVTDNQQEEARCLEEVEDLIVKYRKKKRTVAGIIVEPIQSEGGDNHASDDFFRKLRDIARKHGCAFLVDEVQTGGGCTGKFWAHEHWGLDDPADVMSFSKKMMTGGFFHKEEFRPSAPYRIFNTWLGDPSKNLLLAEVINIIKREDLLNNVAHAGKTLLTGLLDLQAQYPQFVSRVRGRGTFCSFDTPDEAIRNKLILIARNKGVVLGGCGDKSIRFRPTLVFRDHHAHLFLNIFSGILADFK

[3] = target: T1, 4-aminobutyrate aminotransferase, mitochondrial; test: as §2
[4] = target: 4-aminobutyrate aminotransferase, mitochondrial (Rattus norvegicus) (UniProt P50554); test: Ratio of Kinact to KI for GABA transaminase in rat brain; outline: as §1
[5] = target: 4-aminobutyrate aminotransferase, mitochondrial (Rattus norvegicus) (UniProt P50554); test: Inhibition of GABA transaminase in rat brain at 45 uM after 40 mins in presence of alpha-ketoglutarate
Outline: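 Rat brain GABA-T was incubated with GABA, inhibitor (45 μM) and varying α-ketoglutarate concentrations together for 40 min before enzyme activity was measured.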

[6] = target: 4-aminobutyrate aminotransferase, mitochondrial (Rattus norvegicus) (UniProt P50554); test: Inhibition of GABA transaminase in rat brain at 60 uM after 30 mins by gel filtration
Outline: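 Rat brain GABA-T was incubated with 60 μM inhibitor at 25 °C for 30 min and an aliquot was assayed. The remaining mixture was passed through Sephadex G50 to remove small molecules and assayed again. An identical sample without inactivator served as control. Values are mean ± SEM, n = 6.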

[7] = target: 4-aminobutyrate aminotransferase, mitochondrial (Rattus norvegicus) (UniProt P50554); test: Inhibition of GABA transaminase in rat brain at 30 uM for 40 mins in presence of 30 mM alpha-ketoglutarate
Outline: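 Rat brain GABA-T was preincubated with inhibitor (30 μM) for 40 min. Increasing concentrations of α-ketoglutarate, up to 30 mM, were then added and residual activity was measured. A no-inactivator control was run. Values are mean ± SEM, n = 6.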

T1 sequence (P50554 whole entry): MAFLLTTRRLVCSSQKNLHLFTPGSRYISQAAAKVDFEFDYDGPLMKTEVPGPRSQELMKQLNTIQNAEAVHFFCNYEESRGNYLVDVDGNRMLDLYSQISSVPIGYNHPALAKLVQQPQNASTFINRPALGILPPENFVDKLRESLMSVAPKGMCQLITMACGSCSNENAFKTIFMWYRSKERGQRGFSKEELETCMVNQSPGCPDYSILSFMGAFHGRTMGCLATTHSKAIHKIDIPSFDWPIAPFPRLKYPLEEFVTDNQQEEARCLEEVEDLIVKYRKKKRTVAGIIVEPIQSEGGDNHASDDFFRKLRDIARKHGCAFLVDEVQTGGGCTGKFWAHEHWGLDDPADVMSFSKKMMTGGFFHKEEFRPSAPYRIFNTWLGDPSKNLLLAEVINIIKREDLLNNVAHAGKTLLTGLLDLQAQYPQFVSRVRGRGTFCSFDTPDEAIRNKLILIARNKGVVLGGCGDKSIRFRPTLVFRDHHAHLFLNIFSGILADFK

Kinact [2] [min⁻¹]	pKi [3]	Ratio [4]	Activity [5]	Activity [6]	Activity [7]	SMILES	pIC50 [1]
0.0457	4.61	1.88	inactive	Active	Active	O=C(CCCl)c1ccc(O)cc1	5.40
–	–	–	–	–	–	O=Cc1ccc(O)cc1 [4-HYDROXYBENZALDEHYDE]	4.78

Source: ChEMBL document CHEMBL1143378, “Inactivation of GABA transaminase by 3-chloro-1-(4-hydroxyphenyl)propan-1-one” (Bioorg Med Chem Lett, 2009)
